Measured values published in BindingDB's records for doi:10.1016/j.ejmech.2016.09.032 (China Pharmaceutical University, 2017).

Experiments:
[1] = target: T1, Integrin alpha-IIb/beta-3 (Homo sapiens, UniProt P08514+P05106); experiment: Antagonist activity at GP2b/GP3a receptor in human platelet rich plasma assessed as inhibition of ADP-induced platelet aggregation preincubated for 1 min followed by ADP addition by aggregometric method
Summary of the method: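 Human PRP from apheresis platelets, PPP from centrifugation at 3000r/min for 10 min used as reference. Compound in saline or 0.2% aqueous DMSO added to PRP, incubated 1 min, then ADP 20 μM (per table footnotes; methods list 10 μM) added. Light transmission aggregometry at 37°C, maximal aggregation vs PPP. Inhibition relative to control aggregation ratio. IC50 from at least four concentrations.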

[2] = target: T1, Integrin alpha-IIb/beta-3; experiment: Antagonist activity at GP2b/GP3a receptor in human platelet rich plasma assessed as inhibition of collagen-induced platelet aggregation preincubated for 1 min […] by aggregometric method
Summary of the method: (§1)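 Aggregometry at 37°C in human apheresis PRP, PPP as reference. Compound in saline or 0.2% aqueous DMSO preincubated 1 min before inducer: collagen 1 μg/ml, thrombin 0.26 U/ml or U46619 2 μM (figure and table values; methods state 9 μg/ml, 1 U/ml, 6 μM). Percent inhibition vs control. IC50 from at least four concentrations, means of two to three dose-response curves.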

[3] = target: T1, Integrin alpha-IIb/beta-3; experiment: Antagonist activity at GP2b/GP3a receptor in human platelet rich plasma assessed as inhibition of U46619-induced platelet aggregation preincubated for 1 min […] by aggregometric method; summary of the method: as §1
[4] = target: T1, Integrin alpha-IIb/beta-3; experiment: Antagonist activity at GP2b/GP3a receptor in human platelet rich plasma assessed as inhibition of thrombin-induced platelet aggregation preincubated for 1 min […] by aggregometric method; summary of the method: as §1

T1 sequence (P05106 27-788 limits assumed): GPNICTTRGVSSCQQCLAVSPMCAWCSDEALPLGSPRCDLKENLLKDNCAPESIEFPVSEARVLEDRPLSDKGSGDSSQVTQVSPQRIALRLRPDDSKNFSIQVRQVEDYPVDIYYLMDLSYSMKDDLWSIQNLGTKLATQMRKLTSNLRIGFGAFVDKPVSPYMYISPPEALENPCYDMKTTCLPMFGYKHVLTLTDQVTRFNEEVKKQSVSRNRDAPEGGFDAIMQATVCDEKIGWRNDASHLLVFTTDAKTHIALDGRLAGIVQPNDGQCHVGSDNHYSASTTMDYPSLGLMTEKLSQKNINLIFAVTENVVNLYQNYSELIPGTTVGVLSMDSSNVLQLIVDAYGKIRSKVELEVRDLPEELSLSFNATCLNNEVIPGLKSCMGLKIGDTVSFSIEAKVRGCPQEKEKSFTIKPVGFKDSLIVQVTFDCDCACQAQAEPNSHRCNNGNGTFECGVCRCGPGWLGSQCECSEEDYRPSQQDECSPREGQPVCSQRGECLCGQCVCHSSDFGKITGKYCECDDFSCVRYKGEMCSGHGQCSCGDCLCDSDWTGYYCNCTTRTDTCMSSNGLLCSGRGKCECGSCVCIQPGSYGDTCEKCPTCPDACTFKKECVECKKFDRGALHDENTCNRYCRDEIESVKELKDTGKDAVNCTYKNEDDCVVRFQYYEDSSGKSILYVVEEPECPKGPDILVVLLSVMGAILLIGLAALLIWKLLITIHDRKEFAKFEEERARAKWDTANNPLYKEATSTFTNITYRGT
T1 sequence (P08514 32-887 limits assumed): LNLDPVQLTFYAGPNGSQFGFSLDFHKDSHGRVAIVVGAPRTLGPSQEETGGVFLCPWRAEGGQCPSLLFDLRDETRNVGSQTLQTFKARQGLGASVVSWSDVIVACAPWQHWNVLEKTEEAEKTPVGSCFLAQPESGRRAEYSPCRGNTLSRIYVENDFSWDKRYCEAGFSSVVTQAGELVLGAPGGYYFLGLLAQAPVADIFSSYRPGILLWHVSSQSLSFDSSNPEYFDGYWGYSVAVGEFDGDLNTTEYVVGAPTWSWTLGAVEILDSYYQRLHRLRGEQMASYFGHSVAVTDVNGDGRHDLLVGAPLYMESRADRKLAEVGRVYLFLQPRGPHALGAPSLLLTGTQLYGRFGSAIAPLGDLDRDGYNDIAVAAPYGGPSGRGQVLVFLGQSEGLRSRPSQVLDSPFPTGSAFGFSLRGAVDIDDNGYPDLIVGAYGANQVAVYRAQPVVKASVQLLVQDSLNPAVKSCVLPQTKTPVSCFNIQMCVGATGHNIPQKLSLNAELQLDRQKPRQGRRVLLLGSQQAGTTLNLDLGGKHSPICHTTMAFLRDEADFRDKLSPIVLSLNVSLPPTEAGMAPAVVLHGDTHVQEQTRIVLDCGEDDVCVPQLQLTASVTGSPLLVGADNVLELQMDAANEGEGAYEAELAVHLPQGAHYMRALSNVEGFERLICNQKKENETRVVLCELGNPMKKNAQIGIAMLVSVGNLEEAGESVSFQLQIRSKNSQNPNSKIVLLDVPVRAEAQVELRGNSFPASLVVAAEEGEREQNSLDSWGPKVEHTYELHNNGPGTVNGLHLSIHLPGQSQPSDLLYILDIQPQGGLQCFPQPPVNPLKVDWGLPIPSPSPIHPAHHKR
T1 sequence (P08514 891-1039 limits assumed): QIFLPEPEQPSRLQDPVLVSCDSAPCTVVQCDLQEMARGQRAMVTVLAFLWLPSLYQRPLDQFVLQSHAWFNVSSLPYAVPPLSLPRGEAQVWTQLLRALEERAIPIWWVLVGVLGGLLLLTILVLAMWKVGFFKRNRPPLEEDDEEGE

Compound	IC50 [1] [µM]	also measured
COc1ccc(S(=O)(=O)NC(Cc2ccc3cc(OCCCN4CCNCC4)ccc3c2)C(=O)O)cc1 (centres undefined)	1.65	–
O=C(O)C(Cc1ccc2cc(OCCCN3CCNCC3)ccc2c1)NS(=O)(=O)c1ccc(Br)cc1 (centres undefined)	0.37	–
O=C(NC(Cc1ccc2cc(OCCCN3CCNCC3)ccc2c1)C(=O)O)c1cccc(F)c1 (centres undefined)	6.38	–
O=C(O)C(Cc1ccc2cc(OCC3CCNCC3)ccc2c1)NS(=O)(=O)c1ccc(Br)cc1 (centres undefined)	> 100	–
O=C(O)C(Cc1ccc2cc(OCCCCN3CCNCC3)ccc2c1)NS(=O)(=O)c1ccc(Br)cc1 (centres undefined)	18.8	–
N=C(N)c1ccc(COc2ccc3cc(CC(NS(=O)(=O)c4ccccc4)C(=O)O)ccc3c2)cc1 (centres undefined)	0.84	IC50 [2]: 27.7 µM; IC50 [3]: 23.6 µM; IC50 [4]: 22.9 µM
O=C(O)C(Cc1ccc2cc(OCCC3CCNCC3)ccc2c1)NS(=O)(=O)c1ccc(Br)cc1 (centres undefined)	> 100	–
O=C(O)C(Cc1ccc2cc(OCCN3CCNCC3)ccc2c1)NS(=O)(=O)c1ccc(Br)cc1 (centres undefined)	12.8	–
O=C(O)C(Cc1ccc2cc(OCCCN3CCNCC3)ccc2c1)NS(=O)(=O)c1ccc([N+](=O)[O-])cc1 (centres undefined)	0.2	–
COc1ccc(C(=O)NC(Cc2ccc3cc(OCCCN4CCNCC4)ccc3c2)C(=O)O)cc1 (centres undefined)	12.7	–
O=C(O)C(Cc1ccc2cc(OCCCC3CCNCC3)ccc2c1)NS(=O)(=O)c1ccc(Br)cc1 (centres undefined)	> 100	–
O=C(NC(Cc1ccc2cc(OCCCN3CCNCC3)ccc2c1)C(=O)O)c1ccc([N+](=O)[O-])cc1 (centres undefined)	3.4	–
Cc1ccc(S(=O)(=O)NC(Cc2ccc3cc(OCc4ccc(C(=N)N)cc4)ccc3c2)C(=O)O)cc1 (centres undefined)	4.01	–
O=C(NC(Cc1ccc2cc(OCCCN3CCNCC3)ccc2c1)C(=O)O)c1ccc(F)cc1 (centres undefined)	7.6	–
CCCC(=O)NC(Cc1ccc2cc(OCCCN3CCNCC3)ccc2c1)C(=O)O (centres undefined)	5.4	–
CCCCS(=O)(=O)NC(Cc1ccc2cc(OCc3ccc(C(=N)N)cc3)ccc2c1)C(=O)O (centres undefined)	3.29	–
O=C(O)C(Cc1ccc2cc(OCCCN3CCNCC3)ccc2c1)NS(=O)(=O)c1ccccc1 (centres undefined)	0.18	IC50 [2]: 1.32 µM; IC50 [3]: 1.01 µM; IC50 [4]: 0.53 µM
O=C(NC(Cc1ccc2cc(OCCCN3CCNCC3)ccc2c1)C(=O)O)c1ccccc1 (centres undefined)	7.9	–
O=C(NC(Cc1ccc2cc(OCCCN3CCNCC3)ccc2c1)C(=O)O)c1cc(Cl)cc(Cl)c1 (centres undefined)	24.6	–
O=C(O)C(Cc1ccc2cc(OCCCN3CCNCC3)ccc2c1)NS(=O)(=O)c1ccc(F)cc1 (centres undefined)	0.28	–
CCCC(=O)NC(Cc1ccc2cc(OCc3ccc(C(=N)N)cc3)ccc2c1)C(=O)O (centres undefined)	1.08	–
N=C(N)c1ccc(COc2ccc3cc(CC(NC(=O)c4ccc([N+](=O)[O-])cc4)C(=O)O)ccc3c2)cc1 (centres undefined)	2.1	–
CCCCS(=O)(=O)NC(Cc1ccc2cc(OCCCN3CCNCC3)ccc2c1)C(=O)O (centres undefined)	0.52	–
